In brackets after ≈: the same amount, converted by molar mass. Activity calls are given as the source filed them. No cut-off for these calls is given here.
What was measured:
Type in all cases: functional
Escherichia coli [1] = experiment: Antimicrobial activity against Escherichia coli 2109 at 35 degC after 18 to 24 hrs by NCCLS method based antimicrobial assay; details: for MBC: read-out: MBC99.9
Aspergillus niger [2] = experiment: Antimicrobial activity against Aspergillus niger 545 at 35 degC after 48 hrs by CLSI method based antimicrobial assay
Summary of the method: (§1)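 Broth microdilution following CLSI guidelines over 256 to 1 µg/mL. MIC90 is the lowest concentration completely inhibiting growth. For MFC, 0.1 mL from each tube spread on agar and CFU counted after 48 h at 35 °C; MFC is lowest concentration killing 99.9% of inoculum. MFC/MIC ratio calculated: […], ≤4 as fungicidal.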

Pseudomonas aeruginosa [3] = experiment: Antimicrobial activity against Pseudomonas aeruginosa 2036 at 128 ug/disc at 35 degC after 24 hrs by agar-well diffusion assay; details: for zone of inhibition at 128 µg/disc: Pseudomonas aeruginosa, 2036, 24 h, read-out: DIZ
Summary of the method: (§2)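 Agar-well diffusion: 24 h bacterial cultures adjusted to 0.5 McFarland (1.5 × 10⁸ CFU/mL) and mixed into molten Mueller-Hinton agar before pouring. 6 mm wells punched and each filled with 50 µL of compound stock or control. Plates incubated 35 °C for 24 h. Zone of growth inhibition diameter measured with vernier caliper.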

Escherichia coli [4] = experiment: Antimicrobial activity against Escherichia coli 2109 at 128 ug/disc at 35 degC after 24 hrs by agar-well diffusion assay; details: for zone of inhibition at 128 µg/disc: Escherichia coli, 2109, 24 h, read-out: DIZ; summary of the method: as §2
Aspergillus niger [5] = experiment: Antimicrobial activity against Aspergillus niger 545 at 128 ug/disc at 37 degC after 24 to 72 hrs by agar-well diffusion assay; details: in the assay text read “disc diffusion assay” for “agar-well diffusion assay”
Summary of the method: (§3)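 Potato dextrose agar base plates overlaid with seeded agar cooled to 40 °C and inoculated with spores from 10-day cultures, final 1 × 10⁶ spores/mL. Compounds dissolved in DMSO at 128 µg/mL and applied on 6 mm filter-paper discs placed on chilled seeded medium. Nystatin positive control, DMSO negative control. Incubation 24–72 h at 37 °C. Inhibition zone diameter read by vernier caliper.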

Candida albicans [6] = experiment: Antimicrobial activity against Candida albicans 3471 at 128 ug/disc at 37 degC after 24 to 72 hrs by agar-well diffusion assay; details: for zone of inhibition at 128 µg/disc: read-out: DIZ; summary of the method: as §3
Pseudomonas aeruginosa [7] = experiment: Antimicrobial activity against Pseudomonas aeruginosa 2036 at 35 degC after 18 to 24 hrs by NCCLS method based antimicrobial assay; details: for MBC: read-out: MBC99.9
Staphylococcus aureus [8] = experiment: Antimicrobial activity against Staphylococcus aureus 2079 at 35 degC after 18 to 24 hrs by NCCLS method based antimicrobial assay; details: for MBC: read-out: MBC99.9
Bacillus subtilis [9] = experiment: Antimicrobial activity against Bacillus subtilis 2250 at 128 ug/disc at 35 degC after 24 hrs by agar-well diffusion assay; details: for zone of inhibition at 128 µg/disc: Bacillus subtilis, 2250, 24 h, read-out: DIZ; summary of the method: as §2
Staphylococcus aureus [10] = experiment: Antimicrobial activity against Staphylococcus aureus 2079 at 128 ug/disc at 35 degC after 24 hrs by agar-well diffusion assay; details: for zone of inhibition at 128 µg/disc: Staphylococcus aureus, 2079, 24 h, read-out: DIZ; summary of the method: as §2
Bacillus subtilis [11] = experiment: Antimicrobial activity against Bacillus subtilis 2250 at 35 degC after 18 to 24 hrs by NCCLS method based antimicrobial assay; details: for MBC: read-out: MBC99.9
Candida albicans [12] = experiment: Antimicrobial activity against Candida albicans 3471 at 35 degC after 48 hrs by CLSI method based antimicrobial assay; details: for MFC: read-out: MFC99.9; summary of the method: as §1
Candida albicans [13] = experiment: Ratio of MFC99.9 to MIC90 for Candida albicans 3471 at 35 degC after 48 hrs by CLSI method based antimicrobial assay; summary of the method: as §1

| MIC (Escherichia coli [1]) | MIC (Aspergillus niger [2]) | MIC (Pseudomonas aeruginosa [7]) | MIC (Staphylococcus aureus [8]) | MIC (Bacillus subtilis [11]) | MIC (Candida albicans [12]; Candida albicans, 3471, 48 h) | SMILES | MBC (Escherichia coli [1]) | MFC99.9 (Aspergillus niger [2]) | diameter of the inhibition zone (DIZ) (Pseudomonas aeruginosa [3]) | zone of inhibition at 128 µg/disc (Escherichia coli [4]) | diameter of the inhibition zone (DIZ) (Aspergillus niger [5]) | MBC99.9 (Pseudomonas aeruginosa [7]) | MBC99.9 (Staphylococcus aureus [8]) | diameter of the inhibition zone (DIZ) (Bacillus subtilis [9]) | diameter of the inhibition zone (DIZ) (Staphylococcus aureus [10]) | MBC99.9 (Bacillus subtilis [11]) | MBC99.9 (Escherichia coli [1]) | Ratio (Candida albicans [13]) | zone of inhibition at 128 µg/disc (Candida albicans [6]) | MFC (Candida albicans [12]; Candida albicans, 3471, 48 h) | further results |
| --- | --- | --- | --- | --- | --- | --- | --- | --- | --- | --- | --- | --- | --- | --- | --- | --- | --- | --- | --- | --- | --- |
| 128 µg/mL (≈ 216 µM) | inactive | inactive | inactive | inactive |  | O=[N+]([O-])c1ccc(-c2csc(N/N=C(/Cn3nnc4ccccc43)c3cc(C(F)(F)F)cc(C(F)(F)F)c3)n2)cc1 | 256 µg/mL (≈ 433 µM) | inactive | inactive | 13.1 mm | inactive | inactive | inactive | inactive | inactive | inactive |  |  |  |  | diameter of the inhibition zone (DIZ) (Candida albicans [6]): inactive; MFC99.9 (Candida albicans [12]): inactive; MIC (Candida albicans [12]): inactive |
|  |  |  |  |  |  | O=C(N[C@H](CO)[C@H](O)c1ccc([N+](=O)[O-])cc1)C(Cl)Cl [CHLORAMPHENICOL] | 32 µg/mL (≈ 99 µM) |  |  | 27.6 mm |  |  |  |  |  |  |  |  |  |  | zone of inhibition at 128 µg/disc (Pseudomonas aeruginosa [3]): 23.9 mm; MBC (Pseudomonas aeruginosa [7]): 32 µg/mL (≈ 99 µM); MBC (Staphylococcus aureus [8]): 32 µg/mL (≈ 99 µM); zone of inhibition at 128 µg/disc (Bacillus subtilis [9]): 29.2 mm; zone of inhibition at 128 µg/disc (Staphylococcus aureus [10]): 31.4 mm; MBC (Bacillus subtilis [11]): 32 µg/mL (≈ 99 µM) |
| inactive | inactive | 64 µg/mL (≈ 102 µM) | inactive | inactive |  | FC(F)(F)c1cc(/C(Cn2nnc3ccccc32)=N\Nc2nc(-c3ccc(Br)cc3)cs2)cc(C(F)(F)F)c1 |  | inactive |  |  | inactive |  | inactive | inactive | inactive | inactive | inactive |  |  |  | zone of inhibition at 128 µg/disc (Pseudomonas aeruginosa [3]): 15.6 mm; diameter of the inhibition zone (DIZ) (Candida albicans [6]): inactive; MBC (Pseudomonas aeruginosa [7]): 128 µg/mL (≈ 205 µM); MFC99.9 (Candida albicans [12]): inactive; MIC (Candida albicans [12]): inactive |
| inactive | inactive | inactive | 32 µg/mL (≈ 56.3 µM) | 128 µg/mL (≈ 225 µM) | 32 µg/mL (≈ 56.3 µM) | Brc1ccc(/C(Cn2nnc3ccccc32)=N\Nc2nc(-c3ccc(Br)cc3)cs2)cc1 |  | inactive | inactive |  | inactive | inactive |  |  |  |  | inactive | 2 | 18.1 mm | 64 µg/mL (≈ 113 µM) | diameter of the inhibition zone (DIZ) (Escherichia coli [4]): inactive; MBC (Staphylococcus aureus [8]): 64 µg/mL (≈ 113 µM); zone of inhibition at 128 µg/disc (Bacillus subtilis [9]): 17.2 mm; zone of inhibition at 128 µg/disc (Staphylococcus aureus [10]): 23.4 mm; MBC (Bacillus subtilis [11]): 256 µg/mL (≈ 450 µM) |
| 64 µg/mL (≈ 131 µM) | inactive | 64 µg/mL (≈ 131 µM) | inactive | inactive |  | O=[N+]([O-])c1ccc(/C(Cn2nnc3ccccc32)=N\Nc2nc(-c3ccc(Cl)cc3)cs2)cc1 | 128 µg/mL (≈ 261 µM) | inactive |  | 18.7 mm | inactive |  | inactive | inactive | inactive | inactive |  |  |  |  | zone of inhibition at 128 µg/disc (Pseudomonas aeruginosa [3]): 16.7 mm; diameter of the inhibition zone (DIZ) (Candida albicans [6]): inactive; MBC (Pseudomonas aeruginosa [7]): 128 µg/mL (≈ 261 µM); MFC99.9 (Candida albicans [12]): inactive; MIC (Candida albicans [12]): inactive |
| 32 µg/mL (≈ 55.1 µM) |  | inactive | inactive | inactive | 64 µg/mL (≈ 110 µM) | FC(F)(F)c1cc(-c2csc(N/N=C(/Cn3nnc4ccccc43)c3ccc(Cl)cc3)n2)cc(C(F)(F)F)c1 | 64 µg/mL (≈ 110 µM) | inactive | inactive | 21.1 mm | inactive | inactive | inactive | inactive | inactive | inactive |  | 2 | 13.7 mm | 128 µg/mL (≈ 220 µM) |  |
| 128 µg/mL (≈ 256 µM) | inactive | inactive | inactive | inactive | 64 µg/mL (≈ 128 µM) | O=[N+]([O-])c1ccc(/C(Cn2nnc3ccccc32)=N\Nc2nc(-c3ccc([N+](=O)[O-])cc3)cs2)cc1 | 256 µg/mL (≈ 511 µM) | inactive | inactive | 17.5 mm | inactive | inactive | inactive | inactive | inactive | inactive |  | 2 | 14.3 mm | 128 µg/mL (≈ 256 µM) |  |
| inactive | inactive | inactive | 64 µg/mL (≈ 120 µM) | 128 µg/mL (≈ 240 µM) | 32 µg/mL (≈ 59.9 µM) | O=[N+]([O-])c1ccc(/C(Cn2nnc3ccccc32)=N\Nc2nc(-c3ccc(Br)cc3)cs2)cc1 |  | inactive | inactive |  | inactive | inactive |  |  |  |  | inactive | 2 | 17.3 mm | 64 µg/mL (≈ 120 µM) | MBC (Staphylococcus aureus [8]): 128 µg/mL (≈ 240 µM); zone of inhibition at 128 µg/disc (Bacillus subtilis [9]): 15.3 mm; zone of inhibition at 128 µg/disc (Staphylococcus aureus [10]): 22.6 mm; MBC (Bacillus subtilis [11]): 256 µg/mL (≈ 479 µM) |
| inactive | inactive | inactive | 64 µg/mL (≈ 102 µM) | 64 µg/mL (≈ 102 µM) |  | FC(F)(F)c1cc(-c2csc(N/N=C(/Cn3nnc4ccccc43)c3ccc(Br)cc3)n2)cc(C(F)(F)F)c1 |  | inactive | inactive |  | inactive | inactive |  |  |  |  | inactive |  |  |  | diameter of the inhibition zone (DIZ) (Escherichia coli [4]): inactive; diameter of the inhibition zone (DIZ) (Candida albicans [6]): inactive; MBC (Staphylococcus aureus [8]): 64 µg/mL (≈ 102 µM); zone of inhibition at 128 µg/disc (Bacillus subtilis [9]): 20.3 mm; zone of inhibition at 128 µg/disc (Staphylococcus aureus [10]): 22.1 mm; MBC (Bacillus subtilis [11]): 128 µg/mL (≈ 205 µM); MFC99.9 (Candida albicans [12]): inactive; MIC (Candida albicans [12]): inactive |
| inactive | inactive | 128 µg/mL (≈ 240 µM) | inactive | inactive |  | O=[N+]([O-])c1ccc(-c2csc(N/N=C(/Cn3nnc4ccccc43)c3ccc(Br)cc3)n2)cc1 |  | inactive |  |  | inactive |  | inactive | inactive | inactive | inactive | inactive |  |  |  | zone of inhibition at 128 µg/disc (Pseudomonas aeruginosa [3]): 13.2 mm; diameter of the inhibition zone (DIZ) (Escherichia coli [4]): inactive; diameter of the inhibition zone (DIZ) (Candida albicans [6]): inactive; MBC (Pseudomonas aeruginosa [7]): 256 µg/mL (≈ 479 µM); MFC99.9 (Candida albicans [12]): inactive; MIC (Candida albicans [12]): inactive |
| inactive | inactive | inactive | 64 µg/mL (≈ 126 µM) | 64 µg/mL (≈ 126 µM) | 128 µg/mL (≈ 252 µM) | Fc1ccc(/C(Cn2nnc3ccccc32)=N\Nc2nc(-c3ccc(Br)cc3)cs2)cc1 |  | inactive | inactive |  | inactive | inactive |  |  |  |  | inactive | 2 | 14.7 mm | 256 µg/mL (≈ 505 µM) | diameter of the inhibition zone (DIZ) (Escherichia coli [4]): inactive; MBC (Staphylococcus aureus [8]): 128 µg/mL (≈ 252 µM); zone of inhibition at 128 µg/disc (Bacillus subtilis [9]): 22.8 mm; zone of inhibition at 128 µg/disc (Staphylococcus aureus [10]): 20.9 mm; MBC (Bacillus subtilis [11]): 128 µg/mL (≈ 252 µM) |
| 128 µg/mL (≈ 188 µM) | inactive | inactive | inactive | inactive | 128 µg/mL (≈ 188 µM) | FC(F)(F)c1cc(/C(Cn2nnc3ccccc32)=N\Nc2nc(-c3cc(C(F)(F)F)cc(C(F)(F)F)c3)cs2)cc(C(F)(F)F)c1 | 256 µg/mL (≈ 375 µM) | inactive | inactive | 16.4 mm | inactive | inactive | inactive | inactive | inactive | inactive |  | 2 | 11.7 mm | 256 µg/mL (≈ 375 µM) |  |

From ChEMBL document CHEMBL2021913, “Synthesis and biological evaluation of some novel thiazole substituted benzotriazole derivatives” (2012)
